According to ChEMBL document CHEMBL1134639, “Conformationally restricted analogues of 1N,14N-bisethylhomospermine (BE-4-4-4): synthesis and growth inhibitory effects on human prostate cancer cells” (2001):

Columns and labels:
Format in all cases: functional
[1] = tested on: LNCaP; test: Inhibition of cell growth was determined in LNCaP cell line of Human prostate tumor using MTT assay, on day 6 after treatment; settings: read-out: ID50 (the source's name)
Summary of the method: (§1)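 MTT growth assay on human prostate tumour cells seeded in microtitre plates and incubated overnight at 37 °C in humidified 95% air/5% CO₂. Diluted drug stocks were added to the middle 8 columns, with buffer controls in the outer columns. Each concentration was run in quadruplicate. ID₅₀ is the concentration giving 50% growth inhibition on day 6 of treatment.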

[2] = tested on: PC-3; test: Inhibition of cell growth was determined in PC-3 cell line of human prostate tumor using MTT assay, on day 6 after treatment; settings: read-out: ID50 (the source's name); summary of the method: as §1
[3] = tested on: DU-145; test: Inhibition of cell growth was determined in DU145 cell line of human prostate tumor using MTT assay, on day 6 after treatment; settings: read-out: ID50 (the source's name); summary of the method: as §1
[4] = tested on: DuPro; test: Inhibition of cell growth was determined in DUPRO cell line of human prostate tumor using MTT assay, on day 6 after treatment; settings: read-out: ID50 (the source's name); summary of the method: as §1
[5] = tested on: LNCaP; test: Inhibition of cell growth was determined in LNCaP cell line of human prostate tumor using MTT assay, on day 6 after treatment; settings: 144 h, read-out: ID50 (the source's name); summary of the method: as §1

SMILES	IC50 ([1]; Homo sapiens, LNCaP, 144 h) [nM]	IC50 ([2]; Homo sapiens, PC-3, 144 h) [nM]	IC50 ([3]; Homo sapiens, DU-145, 144 h) [nM]	further results
CCNC/C=C\CNC/C=C\CNCCCCNCC	690	> 31200		
CCNCCCCNC/C=C/CNCCCCNCC	497		220	
CCNC/C=C\CNCCCCNCCCCNCC	210			
CCNCCCCNC/C=C\CNCCCCNCC	65	> 31200	30	
CCNCCCCNCC#CCNCCCCNCC	2200			IC50 ([4]; 144 h): 3200 nM; IC50 ([2]; PC-3, 144 h): > 31200 nM
CCNCCCCNCc1ccccc1CNCCCCNCC	> 31200	> 31200		IC50 ([4]; Homo sapiens, DuPro, 144 h): > 31200 nM
CCNC/C=C\CNCCCCNC/C=C\CNCC	3000	700	130	
CCNC/C=C\CNC/C=C\CNC/C=C\CNCC	770			
CCNCCCCNCC1CC1CNCCCCNCC (stereo in doubt; 4)				IC50 [3]: 16 nM; IC50 [4]: 59 nM; IC50 [1]: 210 nM; IC50 [2]: 1600 nM
CCNCCCCNCC1CC1CNCCCCNCC (stereo in doubt; 7)	170	1400	20	
CCNCCCCNCC1CCC1CNCCCCNCC (stereo in doubt; 10)				IC50 [4]: 80 nM; IC50 [1]: 210 nM
CCNCCCCNCC1CCC1CNCCCCNCC (stereo in doubt; 13)		4700	21	IC50 [4]: 300 nM; IC50 [1]: 700 nM
CCNCCCCNCCCCNCCCCNCC [DIETHYLHOMOSPERMINE]		700	30	IC50 [5]: 100 nM; IC50 ([4]; Homo sapiens, DuPro, 144 h): 200 nM
